Most compounds without a hit are left out; they make up all but 2.8% or so of the library.
ASAP1 GAP inh: ASAP1 ArfGAP inhibition; ASAP1-stimulated ARF1 GTP hydrolysis, GDP FP detection; AID 624377; inhibition, % at 16.5 µM; 0.19% of 360,000 active; Q9ULH1; in the data active = inhibition above about 25%
Target sequence (Q9ULH1 325-724 limits assumed): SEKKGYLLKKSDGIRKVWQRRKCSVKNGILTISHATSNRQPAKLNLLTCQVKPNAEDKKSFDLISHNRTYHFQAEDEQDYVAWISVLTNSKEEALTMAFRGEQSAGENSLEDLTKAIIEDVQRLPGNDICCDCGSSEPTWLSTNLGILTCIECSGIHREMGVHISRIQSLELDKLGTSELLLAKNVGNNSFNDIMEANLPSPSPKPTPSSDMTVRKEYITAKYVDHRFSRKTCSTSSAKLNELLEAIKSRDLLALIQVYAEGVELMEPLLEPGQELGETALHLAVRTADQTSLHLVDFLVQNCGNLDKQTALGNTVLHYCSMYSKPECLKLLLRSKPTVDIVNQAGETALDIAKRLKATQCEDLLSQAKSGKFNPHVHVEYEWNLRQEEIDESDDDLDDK
pPAFAH FP inh: inhibitors of human plasma PAF acetylhydrolase (pPAFAH); 1.5% of 330,000 active; recombinant pPAFAH, FP-rhodamine probe fluorescence polarization; AID 463082; Q13093; inhibition, % at 3.39 µM;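 active = inhibition above the mean inhibition across the screen plus 3 SD, cut at about 25% in these data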;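 also: inhibitors block binding of the rhodamine activity-based probe so polarization drops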
PAFAH1B2 inh: PAFAH1B2 (human) inhibition; recombinant PAFAH1B2, FP-rhodamine activity probe, fluorescence polarization; 1.2% of 340,000 active; AID 492953; inhibition, % at 3.39 µM;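 active = inhibition above the mean of all tested compounds plus 3 SD, cut at about 24% in these data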
Target sequence (P68402 whole entry, looked up): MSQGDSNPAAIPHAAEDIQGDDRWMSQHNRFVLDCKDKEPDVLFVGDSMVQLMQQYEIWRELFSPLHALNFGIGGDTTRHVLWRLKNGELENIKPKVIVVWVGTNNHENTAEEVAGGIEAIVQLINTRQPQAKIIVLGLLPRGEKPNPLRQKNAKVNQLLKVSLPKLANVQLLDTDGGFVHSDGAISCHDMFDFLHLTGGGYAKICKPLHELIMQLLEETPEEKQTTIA
ARFGAP1 inhibitor: rat ARFGAP1 inhibition; Q62848; inhibition, % at 16.5 µM; Arfgap1-stimulated ARF1 GTP hydrolysis, GDP FP detection; 0.26% of 360,000 active;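 active = inhibition above a per-plate limit, mean inhibition of low control wells plus 3 SD, cut at about 25% in these data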
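system = rat Arfgap1 catalytic domain, aa 1-136 | technique = FP, GDP Alexa 633 tracer displaced from anti-GDP antibody, 620/688 nm | compound = one concentration, 16.5 µM, DMSO 1.26% | medium = HEPES-based buffer, pH 7.5 | timing = compound-enzyme preincubation 20 min, reaction 120 min, detection 60 min, 25 °C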
PAFAH2 FP inh: inhibitors of human PAFAH2 | recombinant PAFAH2, FP-rhodamine activity probe, fluorescence polarization | inhibition, % at 3.39 µM | Q99487 | 0.99% of 340,000 active | AID 492956;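 active = inhibition above the mean over all tested compounds plus 3 SD, cut at about 30% in these data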;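 also: inhibitors block probe labeling of enzyme so polarization drops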
PAFAH1B3 inh: inhibitors of human PAFAH1B3; Q15102; recombinant PAFAH1B3, FP-rhodamine probe, fluorescence polarization; inhibition, % at 3.39 µM; 0.28% of 340,000 active; AID 492972;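 active = inhibition above the screen-wide average of all tested compounds plus 3 SD, cut at about 25% in these data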
Of the large screens only hits and unclear results are named; the others gave an inactive call.

O=C(C(=O)N1CCC(CNS(=O)(=O)c2ccccc2)CC1)c1cc2ccccc2o1	none (no result: pPAFAH FP inh, PAFAH1B2 inh, PAFAH2 FP inh, PAFAH1B3 inh)
Cc1c(C(=O)NC2CC(C)(C)NC(C)(C)C2)oc2c(Cl)cccc12	none (no result: pPAFAH FP inh, PAFAH1B2 inh, PAFAH2 FP inh, PAFAH1B3 inh)
Cc1cc(C)cc(NC(=O)Nc2ccc(-n3ccc(C(F)(F)F)n3)cc2)c1	PAFAH1B2 inh 49
CCCCCCn1c(=O)n2n(c1=O)C[C@]1(OC(=O)NCc3ccccc3)CN(S(=O)(=O)c3ccc(C)cc3)C[C@]1(O)C2	none (no result: pPAFAH FP inh, PAFAH1B2 inh, PAFAH2 FP inh, PAFAH1B3 inh)
COc1ccc(CC(=O)NCC(=O)NCc2cc(=O)n(C)c(=O)n2C)cc1	none
Cc1ccc(NS(=O)(=O)c2ccc(/C=C/C(=O)O)cc2)cc1Cl	pPAFAH FP inh 29
CCCCn1c(NC(=O)c2ccccc2Cl)c(C#N)c2nc3ccccc3nc21	pPAFAH FP inh 27, PAFAH1B2 inh 36, PAFAH2 FP inh 37, PAFAH1B3 inh 60
CCCC[C@H]1COCCS(=O)(=O)N1Cc1cccc(F)c1	none
CCOC(=O)C1Nc2c(F)cc(C)cc2C2C=CCC12 (stereo unspecified)	none (no result: ASAP1 GAP inh, PAFAH1B2 inh, ARFGAP1 inhibitor, PAFAH2 FP inh, PAFAH1B3 inh)
Cc1ccc(/C=C2\S/C(=N/S(=O)(=O)c3cccs3)NC2=O)cc1	none
Cc1nc2c(C(=O)NCCc3ccccc3Cl)c[nH]n2c(=O)c1Cl	pPAFAH FP inh 25
O=C(COC(=O)Cc1ccsc1)Nc1ccc(Cl)cn1	pPAFAH FP inh 28
COc1ccc(CNC(=O)CSc2nc3ccc(C)cc3[nH]2)cc1	PAFAH1B2 inh 29
Cc1cc(C(=O)O)ccc1-n1c(C)ccc1C	pPAFAH FP inh 50 (no result: ASAP1 GAP inh, PAFAH1B2 inh, ARFGAP1 inhibitor, PAFAH2 FP inh, PAFAH1B3 inh)
O=[N+]([O-])c1ccc(S(=O)(=O)NNC(=S)NCCc2ccccc2)cc1	PAFAH1B2 inh 42
Cc1cc[n+](-c2[nH]c(=O)sc2/C=N/N=C(\[O-])CCn2c3ccccc3c3ccccc32)cc1	pPAFAH FP inh 32 (no result: PAFAH1B2 inh, PAFAH2 FP inh, PAFAH1B3 inh)
c1ccc(-c2csc(NC3CCCCC3)n2)cc1	none
CCc1ccc([C@@H]2CC=C(C(=O)O)[C@H](c3ccc(C(C)(C)C)cc3)N2S(=O)(=O)c2ccc(C)cc2)cc1	PAFAH1B2 inh 87
COc1cccc(/C=N/Nc2snc(SC)c2C#N)c1O	pPAFAH FP inh 29, PAFAH2 FP inh 33
N/C(=N\OC(=O)CCC1CCCCC1)c1ccc([N+](=O)[O-])cc1	PAFAH1B2 inh 25
CC(=O)C(N=Nc1ccccc1)(Sc1nnc(-c2ccccc2)n1-c1ccccc1)C(C)=O	none
COC(=O)CCC/C=C1/SCC(NC(=O)c2ccccc2)C1=O (stereo unspecified)	pPAFAH FP inh 26
COC(=O)\C(C(C)=O)=C(/C=C/C=C/C=C/N(C)C)N(C)C	pPAFAH FP inh 32
Cc1ccc([C@@H]2CC=C(C(=O)O)[C@H](c3ccc(C(C)(C)C)cc3)N2S(=O)(=O)c2ccc(C)cc2)cc1	PAFAH1B2 inh 87
COc1cc(/C=C(\C#N)c2nc3ccccc3s2)cc([N+](=O)[O-])c1O	PAFAH1B2 inh 29, PAFAH2 FP inh 55, PAFAH1B3 inh 42 (no result: pPAFAH FP inh)
O=C(COC(=O)c1cc(S(=O)(=O)N2CCOCC2)ccc1O)NCc1ccc2c(c1)OCO2	none (no result: pPAFAH FP inh)
CN(C)[C@H]1CCN([C@@H]2CS(=O)(=O)N[C@H]2COCc2ccccc2)C1	none (no result: pPAFAH FP inh, PAFAH1B2 inh, PAFAH2 FP inh, PAFAH1B3 inh)
O=C(CN1C(=O)c2ccccc2C1=O)Nc1cccc2cccnc12	none
CCOC(=O)c1c(C)[nH]c(O)c1C=Nc1ccc(C(F)(F)F)cc1	PAFAH1B3 inh 31
COc1cc(Br)c(C(=O)c2nccc3cc(OC)c(OC)cc23)cc1OC	PAFAH2 FP inh 40, PAFAH1B3 inh 67
C=CCN1C(=O)c2ccc(C(=O)N3CCN(S(=O)(=O)c4ccc(C(C)C)cc4)CC3)cc2C1=O	none
CCCCN(CC)C(=O)Cc1c(C(=O)O)[nH]c2ccc(Cl)cc12	PAFAH1B2 inh 50
O=C(CN1CCN(S(=O)(=O)c2ccc(Br)s2)CC1)N1CCCCC1	none
N#Cc1ccsc1NC(=O)CSc1nnnn1-c1ccc(O)cc1	pPAFAH FP inh 26
Cc1ccccc1NS(=O)(=O)c1ccc(OCC(=O)NCc2cccnc2)cc1	pPAFAH FP inh 33
CCOc1cc(CNCCSc2nnnn2C)cc(Br)c1OCc1ccccc1F	pPAFAH FP inh 25
O=C(CSc1ccc(-c2ccco2)nn1)c1ccccc1	pPAFAH FP inh 34
CC(NC(=O)CN(C)S(=O)(=O)c1cccc2nsnc12)c1ccccc1 (stereo unspecified)	PAFAH1B2 inh 31
Cc1ccc(C)c(NC(=O)COC(=O)Cc2ccsc2)c1	pPAFAH FP inh 25
C/C(=N\OC(=O)c1ccc(F)cc1)c1nccs1	PAFAH2 FP inh 33
CCC1(c2ccccc2)NC(=O)N(CC(=O)NCC2COc3ccccc3O2)C1=O (stereo unspecified)	none (no result: pPAFAH FP inh)
O=C(CNCc1ccccc1)NC1C2CC3CC(C2)CC1C3 (stereo unspecified)	none
CC1CCN(S(=O)(=O)c2cccc(C(=O)NC3CCS(=O)(=O)C3)c2)CC1 (stereo unspecified)	none (no result: pPAFAH FP inh, PAFAH1B2 inh, PAFAH2 FP inh, PAFAH1B3 inh)
COC(=O)c1ccc(C)c(NC(=O)CSc2nnc3ccccn23)c1	none
COc1cccc(-c2nc3nc(C)cc(C)n3c2Nc2ccc3c(c2)OCCO3)c1	none (no result: pPAFAH FP inh, PAFAH1B2 inh, PAFAH2 FP inh, PAFAH1B3 inh)
CN1CSC2=C(C#N)C(c3cccc(OCc4ccccc4)c3)CC(=O)N2C1 (stereo unspecified)	PAFAH2 FP inh 32
CCN(c1ccc(OCC(=O)OCC(=O)Nc2ccc(F)c(F)c2F)cc1)S(=O)(=O)c1ccccc1	PAFAH1B2 inh 40 (no result: ASAP1 GAP inh, ARFGAP1 inhibitor)
Cc1cc(N)ccc1-n1c(C)ccc1C	pPAFAH FP inh 33
COc1ccc(N(C(=O)c2ccco2)C(C(=O)NC2CCCC2)c2ccccc2)cc1 (stereo unspecified)	pPAFAH FP inh 34
O=C(COC(=O)c1sc2cc(F)ccc2c1Cl)Nc1ncc(Cl)cc1Cl	pPAFAH FP inh 31
CCC(=O)OC1(C)C(=O)C=C2C=C(c3ccc(C#N)cc3)OC=C2C1=O (stereo unspecified)	pPAFAH FP inh 33
O=C(NCc1ccc2c(c1)OCO2)c1[nH]c(C(F)(F)F)nc1-c1ccccc1	none (no result: pPAFAH FP inh, PAFAH1B2 inh, PAFAH2 FP inh, PAFAH1B3 inh)
O=C(CSc1ccc(F)cc1)NC(=O)NCc1ccccc1	PAFAH1B2 inh 28
CCc1ccccc1NC(=S)Nn1cnnc1	none (no result: pPAFAH FP inh)
O=C1CC(c2cccc(Cl)c2)c2cc3c(cc2N1)CCC3 (stereo unspecified)	pPAFAH FP inh 28
Cc1nc2ccc(S(=O)(=O)Nc3ccccc3C)cc2s1	pPAFAH FP inh 33 (no result: ASAP1 GAP inh, ARFGAP1 inhibitor)
Nc1nnc(CSCc2ccc(Cl)cc2)s1	PAFAH1B2 inh 28
Oc1cc(Nc2ccccc2)cc2cccnc12	none
O=C(Nc1ccc(-n2ccc(C(F)(F)F)n2)cc1)Nc1cccc(Cl)c1	none
Cc1ccc(-c2[nH]nc(N)c2N=Nc2cccc(Cl)c2C)cc1	none (no result: pPAFAH FP inh)
CCN1CCCSC1=S	none (no result: pPAFAH FP inh, PAFAH1B2 inh, PAFAH2 FP inh, PAFAH1B3 inh)

Screens (PubChem)
